According to PMC2529378 (Evidence-based Complementary and Alternative Medicine : eCAM, 2007):
Marks after values point to notes of the source that are not given here.

Key:
[1] = tested on: luminal epithelium of the uterus; assay: Histology of uterine luminal epithelial cell height in immature rats; assay type: in vivo, Sprague Dawley rats; settings: 3 days
Summary of the method: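 Rats got daily s.c. doses for 3 days from postnatal day 20 and were killed 27 h after the last dose. Uteri were fixed in Bouin's solution for 24 h, paraffin-embedded, cut as 8 µm serial cross sections and H&E-stained. Luminal epithelial cell height was measured by light microscopy in the mid-region of each horn, in five areas from five sections ~160 µm apart. Mean and SD were reported; Dunnett's test compared groups with sesame-oil controls.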

[2] = target: human ERβ (Homo sapiens, UniProt Q92731); assay: Ligand binding assay for ERβ
human ERβ, sequence (Q92731 whole entry): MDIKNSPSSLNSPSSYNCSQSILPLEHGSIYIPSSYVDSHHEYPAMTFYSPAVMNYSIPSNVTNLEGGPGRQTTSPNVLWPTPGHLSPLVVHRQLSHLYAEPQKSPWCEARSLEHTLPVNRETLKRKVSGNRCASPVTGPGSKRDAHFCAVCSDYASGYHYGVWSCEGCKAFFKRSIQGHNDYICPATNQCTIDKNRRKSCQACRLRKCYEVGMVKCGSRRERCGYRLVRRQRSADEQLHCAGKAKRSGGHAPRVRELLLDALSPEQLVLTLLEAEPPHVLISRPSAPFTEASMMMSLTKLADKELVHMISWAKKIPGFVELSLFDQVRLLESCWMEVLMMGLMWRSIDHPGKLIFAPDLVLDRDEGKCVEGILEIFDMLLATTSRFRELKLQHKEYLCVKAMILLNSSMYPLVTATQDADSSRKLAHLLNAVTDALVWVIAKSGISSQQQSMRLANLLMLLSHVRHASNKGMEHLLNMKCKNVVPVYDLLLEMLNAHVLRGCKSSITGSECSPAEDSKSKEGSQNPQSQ

[3] = tested on: uterus of immature rats; assay: Uterotrophic assay in immature female rats; assay type: in vivo, Sprague Dawley rats; settings: 3 days; for Body weight, mean / Uterus wet weight, mean / Uterus/body weight: immature female rats; for Change in wet uterine weight: immature rats
Summary of the method: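 Female Sprague Dawley rats were housed at 23±1°C on a standard diet. From postnatal day 20 they were injected s.c. once daily for 3 days at 10 ml/kg in sesame oil. Doses were test compound at 1 g/kg/day or 17α-ethynylestradiol at 0.1 or 3 µg/kg/day; controls got sesame oil. Vaginal opening and clinical signs were monitored. On day 23, 27 h after the last dose, uteri were excised with ovaries attached and weighed. Dunnett's test was used versus controls.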

[4] = target: T1, human ERα (Homo sapiens, UniProt P03372); assay: Ligand binding assay for ERα
T1 sequence (P03372 1-595): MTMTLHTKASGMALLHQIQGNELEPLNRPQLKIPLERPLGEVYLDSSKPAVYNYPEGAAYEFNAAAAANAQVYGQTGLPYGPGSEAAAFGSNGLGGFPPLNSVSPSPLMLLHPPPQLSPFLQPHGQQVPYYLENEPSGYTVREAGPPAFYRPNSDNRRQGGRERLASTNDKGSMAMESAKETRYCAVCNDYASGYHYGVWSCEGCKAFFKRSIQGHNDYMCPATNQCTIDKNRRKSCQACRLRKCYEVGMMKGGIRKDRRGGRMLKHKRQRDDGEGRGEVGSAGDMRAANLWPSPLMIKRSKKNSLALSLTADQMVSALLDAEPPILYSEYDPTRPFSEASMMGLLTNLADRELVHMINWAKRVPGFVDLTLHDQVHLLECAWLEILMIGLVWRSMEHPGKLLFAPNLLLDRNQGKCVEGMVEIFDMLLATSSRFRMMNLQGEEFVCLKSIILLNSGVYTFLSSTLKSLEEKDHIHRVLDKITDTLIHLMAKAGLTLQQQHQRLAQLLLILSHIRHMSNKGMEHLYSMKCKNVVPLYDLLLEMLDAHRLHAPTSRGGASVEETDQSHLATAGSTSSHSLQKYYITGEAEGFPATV

[5] = tested on: MCF-7 cells; assay: MCF-7 cell proliferation assay; assay type: cell-based, human; settings: 1 μM
Summary of the method: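 MCF-7 cells were kept in RPMI-1640 with 10% heat-inactivated FBS at 37°C and 5% CO2. Cells were seeded at 10 000 cells/well in phenol red-free RPMI-1640 with 10% charcoal dextran-treated FBS. After 1 day the medium was changed and cells received test compound (0.001–0.1 mM) or 0.5 nM E2, with or without 1 µM tamoxifen. After three days, proliferation was read by colorimetric MTT assay. Mean and SD of six experiments.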

[6] = 1 g kg^−1 day^−1 s.c., vs vehicle-treated controls

Row | SMILES | Hypertrophy of the uterine luminal epithelium [1, 6] | IC50 [2] | Body weight, mean ([3]; 1 g kg^−1 day^−1 s.c.) | Uterus wet weight, mean ([3]; 1 g kg^−1 day^−1 s.c.) | Uterus/body weight ([3]; 1 g kg^−1 day^−1 s.c.) | Change in wet uterine weight ([3]; 1 g kg^−1 day^−1 s.c.) | Effect upon the ability of E2 to bind to ERα [4] | Effect on MCF-7 proliferation when administered alone [5] | Hypertrophy of the uterine luminal epithelium (luminal height) ([1]; 0.1 μg kg^−1 day^−1 s.c.) | Hypertrophy of the uterine luminal epithelium ([1]; 3 μg kg^−1 day^−1 s.c.) | Body weight, mean ([3]; 0.1 μg kg^−1 day^−1 s.c.) | Uterus wet weight, mean ([3]; 0.1 μg kg^−1 day^−1 s.c.) | Uterus/body weight ([3]; 0.1 μg kg^−1 day^−1 s.c.) | Body weight, mean ([3]; 3 μg kg^−1 day^−1 s.c.) | Uterus wet weight, mean ([3]; 3 μg kg^−1 day^−1 s.c.) | Uterus/body weight ([3]; 3 μg kg^−1 day^−1 s.c.) | Increase in wet uterine weight compared with vehicle-treated controls ([3]; doses of 0.1 and 3 μg kg^−1 day^−1 s.c.)
1 | C=C(CC[C@@H](C)[C@H]1CC[C@H]2[C@@H]3CC=C4C[C@@H](O)CC[C@]4(C)[C@H]3CC[C@]12C)C(C)C [24MET, 24-methylenecholesterol] | mild hypertrophy | 6 µM | 47.5 g | 25.9 mg | 0.55 | did not detect an increase | little or no effect | – | – | – | – | – | – | – | – | – | –
2 | O=C(O)CCCCCCCCCO [10HDA, 10-hydroxydecanoic acid] | mild hypertrophy | 140 µM | 45.8 g | 25.2 mg | 0.55 | did not detect an increase | little or no effect | – | – | – | – | – | – | – | – | – | –
3 | CC/C(=C(\c1ccccc1)c1ccc(OCCN(C)C)cc1)c1ccccc1 [tamoxifen] | – | – | – | – | – | – | – | no effect on proliferation | – | – | – | – | – | – | – | – | –
4 | O=C(O)/C=C/CCCCCCCO [10H2DA, 10-hydroxy-trans-2-decenoic acid] | mild hypertrophy | 90 µM | 42.9 ^* g | 25.9 mg | 0.59 | did not detect an increase | little or no effect | – | – | – | – | – | – | – | – | – | –
5 | CCCCCCC/C=C/C(=O)O [2DEA, trans-2-decenoic acid] | mild hypertrophy | 17 µM | 45.9 g | 22.9 mg | 0.51 | did not detect an increase | little or no effect | – | – | – | – | – | – | – | – | – | –
6 | C#C[C@]1(O)CC[C@H]2[C@@H]3CCc4cc(O)ccc4[C@H]3CC[C@@]21C [17αEE2, 17α-ethynylestradiol, reference compound] | – | – | – | – | – | – | – | – | only a mild increase in luminal height | marked hypertrophy | 47.9 g | 41.0 ^** mg | 0.87 | 47.1 g | 115 ^** mg | 2.5 | over 1.5 fold
